# Experimental data as given in ChEMBL document CHEMBL1145884, “Synthesis and biological activity of novel 1beta-methylcarbapenems with oxyiminopyrrolidinylamide moiety” (2003).
# Tested on: Pseudomonas aeruginosa
# Test: Antibacterial activity against Pseudomonas aeruginosa 1592E
# Details: not given
row,Compound,MIC
1,CO/N=C1/CCN(C(=O)[C@@H]2C[C@H](SC3=C(C(=O)O)N4C(=O)[C@H]([C@@H](C)O)[C@H]4[C@H]3C)CN2)C1,3.12 µg/mL
2,C[C@@H](O)[C@H]1C(=O)N2C(C(=O)O)=C(S[C@@H]3CN[C@H](C(=O)N4C/C(=N\O)C(CN)C4)C3)[C@H](C)[C@H]12 (some centres undefined),0.098 µg/mL
3,C[C@@H](O)[C@H]1C(=O)N2C(C(=O)O)=C(SCCNC=N)C[C@H]12 [IMIPENEM ANHYDROUS],0.781 µg/mL

# Tested on: Enterobacter cloacae
# Test: Antibacterial activity against Enterobacter cloacae 1321E
# Assay type: functional
# Details: not given
# Summary of the method: (§1)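 MIC was determined by agar dilution on Mueller–Hinton medium.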
row,Compound,MIC
1,CO/N=C1/CCN(C(=O)[C@@H]2C[C@H](SC3=C(C(=O)O)N4C(=O)[C@H]([C@@H](C)O)[C@H]4[C@H]3C)CN2)C1,0.049 µg/mL
2,C[C@@H](O)[C@H]1C(=O)N2C(C(=O)O)=C(S[C@@H]3CN[C@H](C(=O)N4C/C(=N\O)C(CN)C4)C3)[C@H](C)[C@H]12 (some centres undefined),0.049 µg/mL
3,C[C@@H](O)[C@H]1C(=O)N2C(C(=O)O)=C(SCCNC=N)C[C@H]12 [IMIPENEM ANHYDROUS],0.195 µg/mL

# Tested on: Streptococcus pyogenes
# Test: Antibacterial activity against Streptococcus pyogenes 308A
# Assay type: functional
# Details: not given
row,Compound,MIC
1,C[C@@H](O)[C@H]1C(=O)N2C(C(=O)O)=C(S[C@@H]3CN[C@H](C(=O)N4C/C(=N\O)C(CN)C4)C3)[C@H](C)[C@H]12 (some centres undefined),0.002 µg/mL
2,C[C@@H](O)[C@H]1C(=O)N2C(C(=O)O)=C(SCCNC=N)C[C@H]12 [IMIPENEM ANHYDROUS],0.007 µg/mL

# Tested on: Klebsiella aerogenes
# Test: Antibacterial activity against Klebsiella aerogenes 1522E
# Assay type: functional
# Details: not given
# Summary of the method: as §1
row,Compound,MIC
1,CO/N=C1/CCN(C(=O)[C@@H]2C[C@H](SC3=C(C(=O)O)N4C(=O)[C@H]([C@@H](C)O)[C@H]4[C@H]3C)CN2)C1,0.049 µg/mL
2,C[C@@H](O)[C@H]1C(=O)N2C(C(=O)O)=C(S[C@@H]3CN[C@H](C(=O)N4C/C(=N\O)C(CN)C4)C3)[C@H](C)[C@H]12 (some centres undefined),0.098 µg/mL
3,C[C@@H](O)[C@H]1C(=O)N2C(C(=O)O)=C(SCCNC=N)C[C@H]12 [IMIPENEM ANHYDROUS],0.391 µg/mL

# Tested on: Escherichia coli
# Test: Antibacterial activity against Escherichia coli 078
# Assay type: functional
# Details: not given
# Summary of the method: as §1
row,Compound,MIC
1,CO/N=C1/CCN(C(=O)[C@@H]2C[C@H](SC3=C(C(=O)O)N4C(=O)[C@H]([C@@H](C)O)[C@H]4[C@H]3C)CN2)C1,0.049 µg/mL
2,C[C@@H](O)[C@H]1C(=O)N2C(C(=O)O)=C(S[C@@H]3CN[C@H](C(=O)N4C/C(=N\O)C(CN)C4)C3)[C@H](C)[C@H]12 (some centres undefined),0.025 µg/mL
3,C[C@@H](O)[C@H]1C(=O)N2C(C(=O)O)=C(SCCNC=N)C[C@H]12 [IMIPENEM ANHYDROUS],0.195 µg/mL

# Tested on: Salmonella typhimurium
# Test: Antibacterial activity against Salmonella Typhimurium
# Assay type: functional, Salmonella enterica subsp. enterica serovar Typhimurium
# Details: Salmonella enterica
# Summary of the method: as §1
row,Compound,MIC
1,CO/N=C1/CCN(C(=O)[C@@H]2C[C@H](SC3=C(C(=O)O)N4C(=O)[C@H]([C@@H](C)O)[C@H]4[C@H]3C)CN2)C1,0.098 µg/mL
2,C[C@@H](O)[C@H]1C(=O)N2C(C(=O)O)=C(S[C@@H]3CN[C@H](C(=O)N4C/C(=N\O)C(CN)C4)C3)[C@H](C)[C@H]12 (some centres undefined),0.098 µg/mL
3,C[C@@H](O)[C@H]1C(=O)N2C(C(=O)O)=C(SCCNC=N)C[C@H]12 [IMIPENEM ANHYDROUS],0.781 µg/mL

# Tested on: Staphylococcus aureus
# Test: Antibacterial activity against Staphylococcus aureus 285
# Assay type: functional
# Details: not given
row,Compound,MIC
1,C[C@@H](O)[C@H]1C(=O)N2C(C(=O)O)=C(S[C@@H]3CN[C@H](C(=O)N4C/C(=N\O)C(CN)C4)C3)[C@H](C)[C@H]12 (some centres undefined),0.195 µg/mL
2,C[C@@H](O)[C@H]1C(=O)N2C(C(=O)O)=C(SCCNC=N)C[C@H]12 [IMIPENEM ANHYDROUS],0.025 µg/mL

# Tested on: Staphylococcus aureus
# Test: Antibacterial activity against Staphylococcus aureus 503
# Assay type: functional
# Details: not given
row,Compound,MIC
1,C[C@@H](O)[C@H]1C(=O)N2C(C(=O)O)=C(S[C@@H]3CN[C@H](C(=O)N4C/C(=N\O)C(CN)C4)C3)[C@H](C)[C@H]12 (some centres undefined),0.098 µg/mL
2,C[C@@H](O)[C@H]1C(=O)N2C(C(=O)O)=C(SCCNC=N)C[C@H]12 [IMIPENEM ANHYDROUS],0.013 µg/mL

# Tested on: Pseudomonas aeruginosa
# Test: Antibacterial activity against Pseudomonas aeruginosa 9027
# Assay type: functional
# Details: not given
# Summary of the method: as §1
row,Compound,MIC
1,CO/N=C1/CCN(C(=O)[C@@H]2C[C@H](SC3=C(C(=O)O)N4C(=O)[C@H]([C@@H](C)O)[C@H]4[C@H]3C)CN2)C1,0.391 µg/mL
2,C[C@@H](O)[C@H]1C(=O)N2C(C(=O)O)=C(S[C@@H]3CN[C@H](C(=O)N4C/C(=N\O)C(CN)C4)C3)[C@H](C)[C@H]12 (some centres undefined),0.195 µg/mL
3,C[C@@H](O)[C@H]1C(=O)N2C(C(=O)O)=C(SCCNC=N)C[C@H]12 [IMIPENEM ANHYDROUS],0.781 µg/mL

# Tested on: Escherichia coli
# Test: Antibacterial activity against Escherichia coli 1507E
# Assay type: functional
# Details: not given
# Summary of the method: as §1
row,Compound,MIC
1,CO/N=C1/CCN(C(=O)[C@@H]2C[C@H](SC3=C(C(=O)O)N4C(=O)[C@H]([C@@H](C)O)[C@H]4[C@H]3C)CN2)C1,0.049 µg/mL
2,C[C@@H](O)[C@H]1C(=O)N2C(C(=O)O)=C(S[C@@H]3CN[C@H](C(=O)N4C/C(=N\O)C(CN)C4)C3)[C@H](C)[C@H]12 (some centres undefined),0.049 µg/mL
3,C[C@@H](O)[C@H]1C(=O)N2C(C(=O)O)=C(SCCNC=N)C[C@H]12 [IMIPENEM ANHYDROUS],0.195 µg/mL

# Tested on: Pseudomonas aeruginosa
# Test: Antibacterial activity against Pseudomonas aeruginosa 1771M
# Assay type: functional
# Details: not given
# Summary of the method: as §1
row,Compound,MIC
1,CO/N=C1/CCN(C(=O)[C@@H]2C[C@H](SC3=C(C(=O)O)N4C(=O)[C@H]([C@@H](C)O)[C@H]4[C@H]3C)CN2)C1,0.781 µg/mL
2,C[C@@H](O)[C@H]1C(=O)N2C(C(=O)O)=C(S[C@@H]3CN[C@H](C(=O)N4C/C(=N\O)C(CN)C4)C3)[C@H](C)[C@H]12 (some centres undefined),0.098 µg/mL
3,C[C@@H](O)[C@H]1C(=O)N2C(C(=O)O)=C(SCCNC=N)C[C@H]12 [IMIPENEM ANHYDROUS],0.195 µg/mL

# Tested on: not listed separately
# Test: Compound was evaluated for its relative half life of hydrolysis to meropenem by partially purified porcine renal dihydropeptidase-I (DHP-I)
# Assay type: functional
# Details: Sus scrofa
row,Compound,relative t1/2 (DHP-I hydrolysis vs meropenem)
1,C[C@@H](O)[C@H]1C(=O)N2C(C(=O)O)=C(S[C@@H]3CN[C@H](C(=O)N4C/C(=N\O)C(CN)C4)C3)[C@H](C)[C@H]12 (some centres undefined),0.31
2,C[C@@H](O)[C@H]1C(=O)N2C(C(=O)O)=C(SCCNC=N)C[C@H]12 [IMIPENEM ANHYDROUS],0.17

# Tested on: Staphylococcus aureus
# Test: Antibacterial activity against Staphylococcus aureus SG 511
# Assay type: functional
# Details: not given
row,Compound,MIC
1,C[C@@H](O)[C@H]1C(=O)N2C(C(=O)O)=C(S[C@@H]3CN[C@H](C(=O)N4C/C(=N\O)C(CN)C4)C3)[C@H](C)[C@H]12 (some centres undefined),0.098 µg/mL
2,C[C@@H](O)[C@H]1C(=O)N2C(C(=O)O)=C(SCCNC=N)C[C@H]12 [IMIPENEM ANHYDROUS],0.025 µg/mL
